Results: the EternaBench riboswitch data

Test system: MS2 coat protein
Test: apparent Kd, MS2 coat protein; higher = weaker binding; RNA-MaP array; FMN 200 µM where present
In short: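 Green signal was scaled to red-channel RNA signal and control-cluster median Fmax, and the apparent Kd was taken as the median of filtered per-cluster binding-curve fits. The binding series used SNAP-549-labelled MS2 coat protein from 0.7 or 1.5 nM, doubling to 3 µM, on designs transcribed by stalled E. coli RNA polymerase on Illumina sequencing-chip clusters. Each series ran without and then with constant ligand in 100 mM Tris-HCl pH 7.5, 80 mM KCl, 4 mM MgCl2, BSA, DTT, yeast tRNA and Tween-20.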

[1] = designed as: OFF switch for flavin mononucleotide, no ligand
[2] = ligand present: flavin mononucleotide, designed as: OFF switch for flavin mononucleotide
[3] = designed as: ON switch for flavin mononucleotide, no ligand
[4] = ligand present: flavin mononucleotide, designed as: ON switch for flavin mononucleotide

Sequence | apparent Kd [1] | apparent Kd [2] | apparent Kd [3] | apparent Kd [4]
GGAUAGGACAGAGGAUAUACGUGCUAGAGAUACUAGCAAAAUUUCUUCACAUGAGGAUCACCCAUGUAGAAGGCUGUCCUAUCG | 4.55 nM | 5.6 nM |  | 
GGUCCAUCAUGAGGAUAUGGCACCUUAUUGGUGCCAGAAGGCAUGUCUAUAGACAUGAGGAUCACCCAUGUAAUAAAAUGGACC |  |  | 571 nM | 61.5 nM
GGACCUCCUGAGGAUAUUGCAUCACCCGACUGAUAAGAAGGCAGAACAUGAGGAUCACCCAUGUGGGUACUCGG | 32.3 nM | 36.1 nM |  | 
CCUUUGCUAUAUACAUGAGGAUCACCCAUGUCCACUGACAGACAGGAUAUCCUUAGAAACUAGCAGGAGAAGGGUCAGUCAUAC |  |  | 263 nM | 328 nM
UCAUUGUCAGGAUAUCUUAAUAACGGUUCACUGUUUUAUUUGGAGAAGGGACAUGAGGAUCACCCAUGUUCCUG | 18.3 nM | 20.8 nM |  | 
UGUCGGAGCAGAGGAUAUUACAUGAGGAUCACCCAUGUGGAAAAACCAAGCUGGAAACAGCAAUGUAAGAAGGCUGCUCCGACA | 487 nM | 804 nM |  | 
UAUGGUAAAGUCAGGAUAUACGUGCAGUUUUCUGGGUAGAAGGGACAUGAGGAUCACCCAUGUAUGGUAGUGUU | 118 nM | 142 nM |  | 
GUCAGCUCGUGAGGAUAUACAACACUGCUUCGGCAGUGUAUUAAGAUCACAUGAGGAUCACCCAUGUAGAAGGCACGAGUUGAU | 13.9 nM | 276 nM |  | 
AGUAACAGAGGAUAUACUGUUUUAUGUGUUUAUUAUUUUAAACAUGAGGAUCACCCAUGUAGAAGGCUGAAUAA | 49.7 nM | 40.4 nM |  | 
UUGGACGUCGUAGGCUAUGUAGGAUAUUCCUACAUGAGGAUCACCCAUGUUGACAUGGAAGAAGGACAGAAGGACGAUGUCCAU |  |  | 173 nM | 4.35 nM
GUCAGCUCGUGAGGAUAUACAACACUGCUUCGGCAGUGUAUUAAGAUCACAUGAGGAUCACCCAUGUAGAAGGCACGAGCAGAU | 13.4 nM | 258 nM |  | 
UGUCCACAUGAGGAUCACCCAUGUCAGGAGGUGACAGGAUAUUGCGAAAAAAAAAAAAAGCAAGAAGGGUCUGAUU |  |  | 244 nM | 89.5 nM
CCGAUAAUAGGACAGGAUAUGACUGUCGUCACAUGAGGAUCACCCAUGUCCCGGCAAUGCCACCGUUAGAAGGGUCCUAUCUCGA |  |  | 14.9 nM | 14.6 nM
CGCCUGCGUAGAAUUAGCAGCUGACAGGAUAUGACAUGAGGAUCACCCAUGUGAAUUAAGAAGAGUCAGAAGGGUCACGACGCG | 9.4 nM | 10.8 nM |  | 
UGUAAUUAGUAAGGAUAUACUAGUGAUUAGCUUGUAGAAGGUACAGUCUUAUGUAUAACAAAUUAACAUGAGGAUCACCCAUGU |  |  | 10.2 nM | 8.74 nM
UAAGGACAUGAGGAUCACCCAUGUGAGGAUAUGCUCUACGAACGUUUAUUUAUGAGAAGCAGAAGGCACAUUUU | 99.8 nM | 156 nM |  | 
GCAUUGAUAACAGGAUAUAUGUUUCCUACAUGAGGAUCACCCAUGUAGGUGAUCAGCCGCGAAAAGUAGAAGGGUUAUCAAUGC |  |  | 18 nM | 16.7 nM
ACGUCACAUGAGGAUCACCCAUGUCAGGCCGGACUAGGAUAUUAUCAUGCAGCGUGACCGUGAGAAGGAGUUGGAU |  |  | 104 nM | 82.2 nM

Sequence | apparent Kd [1] | apparent Kd [2] | apparent Kd [3] | apparent Kd [4]
GCUCCGCACUAGAAGGGUGACAUGAGGAUCACCCAUGUGCACUUCCGCUCUUAGCGGAAAGUGCCACAGGAUAUAGUGUGGAGU |  |  | 31.8 nM | 113 nM
GGAUGACAAAGUCAUCCAAAUCGAACAUGAGGAUCACCCAUGUAGGAUAUGCUACUGAAACAGUAGCAGAAGGACAUGUGCUUU | 35.3 nM | 187 nM |  | 
GCAGUAAAUAAAUGCACAUGAGGAUCACCCAUGUGGGAGGCACAGGAUAUCGUAUCAUAGUAGUACGAGAAGGGUGAUAAUCUC |  |  | 370 nM | 64.2 nM
AGCAUGUGAGGAUAUGCGGACUCCGGUAAAGCUGGAGUCCAGUAGAAGGCACAUGAGGAUCACCCAUGUGAUAA | 85.6 nM | 106 nM |  | 
AUAAUGAGAGGAUAUACAUGAGGAUCACCCAUGUAAUUAACACGGCGAGCUCCAAUACGUAGAAGGCUCAUUUA | 49.2 nM | 35 nM |  | 
AUCGUGAGUAAGGAUAUCACGCGACCCUUUCGGUGAGAAGGUGCCACAUGAGGAUCACCCAUGUGGGUCGUCGC | 15.6 nM | 15.9 nM |  | 
UCCUUGGUACAGAAGGACCGAGCUCAGUAGCAGGUAGGAUAUGUACAUGAGGAUCACCCAUGUCAGCGGUAAUUACCAGUUUUC | 57.5 nM | 24.2 nM |  | 
UGUGUGUGACAGGAUAUGCUGGUUGUGAGACGGGUAGAAGGGUCUACAUGAGGAUCACCCAUGUGGCCGGUUGG | 23.1 nM | 20.6 nM |  | 
GUUUCACAUGAGGAUCACCCAUGUGAGGAUAUAGAUUUGUUAGUGGUGAUUGGUGGAUUUAGAAGGCGCGUGAU | 81.3 nM | 66.2 nM |  | 
AAGAAACAUGAGGAUCACCCAUGUCAGGAUAUCUCGAAAAGCAUAGAAAUAUGCGAAGAGAGAAGGGACAAGAA | 65 nM | 57 nM |  | 
UUAAUUUGAUGAUAUUAUGACAUUAGAAGGCUGUACAUGUUGAUACAUGAGGAUCACCCAUGUAUAGAGGAUAUAGACAAUUUU | 40.9 nM | 91.7 nM |  | 
GUGCAUACGUGAGGAUAUGUAUUAGCUCGUGGUACAGAAGGCAUGUCUGAUGACAUGAGGAUCACCCAUGUUGGCACAGUGCGC |  |  | 48.2 nM | 27.6 nM
ACUACGAUAGCGAUAUGAUCGAGAGAUCAUGUCGCUAUUUUUAGAAGGACAUGAGGAUCACCCAUGUAGGAUAUGGGACGUGGA |  |  | 70.4 nM | 27.1 nM
UGGUACAUGGGAGGAUAUCCUCAAGAGACAUGAGGAUCACCCAUGUAUUAUAAGCCGAAAGGCAUGGAGAAGGCCCAUGUACCU |  |  | 75.4 nM | 19.5 nM
ACCGAACAUGAGGAUCACCCAUGUGAGGAUAUAGACGUGAAUUAAACACGUAACAAAACUAGAAGGCACUGGGC | 30.8 nM | 14.9 nM |  | 
GGUACUCAAAGAGUACCAAUACGAACAUGAGGAUCACCCAUGUAGGAUAUGCUAUGCAAAGCAUAGCAGAAGGACAUGUGCCUU | 41.7 nM | 276 nM |  | 
AGCUGUGGCCGAGGAUAUCUAACCUUCAUAACCGAAAUAUAAUCGGACAUGAGGAUCACCCAUGUAGAGAAGGCGGUCUCAGCA | 18.2 nM | 191 nM |  | 
GUUCUGUUAGGAUAUUGGAAAUCCGUAGCUGUGGCGCGCUUCAAGAAGGAACAUGAGGAUCACCCAUGUGAAAU | 25 nM | 25.4 nM |  | 
